Compounds with a hit are over-represented: about 3% of the library has one in this group of screens.
MITF TRPM1 HTS – MITF TRPM1 promoter activation in melanoma cells. SK-MEL-5 TRPM1-promoter luciferase, 24 h; % of positive control, neutral wells = 0. activation, % at 12.5 µM. 300,000 compounds, 0.75% hits;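 active = mean activation of at least 80% with every replicate also reaching 80%; inconclusive = mean reaches 80% but some replicate falls short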;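 note: 0% = neutral control wells and 100% = parthenolide positive control wells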
esBAF inh – SWI/SNF esBAF complex inhibition; AID 602393; 350,000 compounds, 2% hits; reporter increase, % at 12.5 µM; mouse ES cells, Bmi1-luciferase knock-in reporter, 24 h; 100% = twice the neutral-well signal; in the data active = activation above about 40%; inconclusive = no clear call, values can overlap the other calls;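 note: 0% = median of the plate's neutral control wells and 100% = double that signal; a rise in the Bmi1 reporter signal indicates esBAF inhibition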
CASP6 VEID inh – blocks human caspase-6 cleavage activity; AID 686996; inhibition, % at 12.5 µM; P55212; 350,000 compounds, 0.53% hits; purified caspase-6, Z-VEID-R110 cleavage fluorescence;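 active = mean inhibition across replicates at least about 35%, with every replicate also reaching that limit, limit read from the data; inconclusive = only one of the two criteria met; inactive = neither criterion met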;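 note: 0% = median of neutral control wells and 100% = no fluorescence left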
Target sequence (P55212 24-179 limits assumed): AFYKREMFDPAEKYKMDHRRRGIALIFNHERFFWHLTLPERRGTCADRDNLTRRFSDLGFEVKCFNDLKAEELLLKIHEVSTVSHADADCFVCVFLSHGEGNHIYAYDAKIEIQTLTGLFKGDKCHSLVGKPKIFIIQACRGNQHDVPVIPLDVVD
Target sequence (P55212 194-293 limits assumed): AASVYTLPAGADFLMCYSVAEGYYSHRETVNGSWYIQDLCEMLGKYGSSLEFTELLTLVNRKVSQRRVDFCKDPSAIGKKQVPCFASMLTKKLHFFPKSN
NSD2 HMT inh – NSD2 (human) methyltransferase inhibition | AID 743445 | 310,000 compounds, 0.54% hits | NSD2 peptide methylation, AlphaScreen, 120 min | O96028 | inhibition, % at 12.5 µM; in the data active = inhibition above about 50%
Wnt act – Wnt/beta-catenin pathway activation; activation, % at 9.35 µM; 300,000 compounds, 1.2% hits; AID 743398; Wnt/beta-catenin reporter cell assay, activator, plate reader; in the data active = activation above about 30%, passing the limit was not always enough; inconclusive = no clear call, values can overlap the other calls;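 note: 0% = neutral control wells and 100% = positive control wells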
Xi reactivation – activators of X-chromosome reactivation in mouse fibroblasts; AID 743238; activation, % at 7.58 µM; XiGFP mouse fibroblasts, % GFP-positive cells imaging, 3 d; cells co-treated with 5-aza-dC sensitizer; scaled so ellipticine positive control = 100%; 360,000 compounds, 0.055% hits;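 active = mean normalized replicate activation at least 10% and every replicate at or above 10%; inconclusive = only one of the two criteria met; inactive = mean below 10% and not all replicates reach 10%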;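 note: 0% = median of on-plate neutral control wells and 100% = ellipticine 6 µM median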
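Material: XiGFP fibroblasts, SV40-immortalized; Buffer or medium: DMEM containing 5-aza-dC; Compound dosing: single point; Times: 3 days compound exposure.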
The depositor's hits bear a star; u = inconclusive; x = no result shown.

SMILES	MITF TRPM1 HTS	esBAF inh	CASP6 VEID inh	NSD2 HMT inh	Wnt act	Xi reactivation
Cc1cccc(-c2cc3nc(-c4ccccc4)cc(=O)n3[nH]2)c1	50	17	2	-1	u	0
CCCNC(=O)Nc1ccc2c(c1)C(=O)N(C)C[C@@H](OC)[C@@H](C)CN(Cc1ccc(-c3ccccn3)cc1)[C@@H](C)CO2	x	6	1	x	x	0
CC(C)(C)CC(=O)Nc1nnc(CCc2ccccc2)s1	x	u	-3	-2	9	0
O=C(c1nc2ccccn2c1CN1CCCC(c2nc3ccccc3o2)C1)N1CCCC1 (centres undefined)	-13	x	51*	-3	-1	0
COc1ccc(NC(=O)Nc2ccccn2)cc1OC	42	23	-1	0	16	0
C[C@@H]1CCCCO[C@H](CN(C)C(=O)Cc2ccccc2)[C@@H](C)CN([C@@H](C)CO)C(=O)c2cc(NC(=O)Nc3ccc4c(c3)OCO4)ccc2O1	x	-2	-2	x	x	-1
N#Cc1cccc(-c2ccc3c(c2)[C@@H]2[C@@H](CCN2C(=O)c2ccncc2)[C@@H](CO)N3)c1	x	61*	3	x	x	0
Cc1ccc(S(=O)(=O)Nc2ccc3c(c2)C(=O)N([C@H](C)CO)C[C@H](C)[C@H](CN(C)C(=O)NC2CCCCC2)OCCCC[C@@H](C)O3)cc1	x	4	1	x	x	0
Cc1cnc(NC(=O)CCNC(=O)c2ccccc2Cl)s1	1	10	-1	-1	46*	0
CCOC(=O)C1(Cc2cccc(OC)c2)CCCN(C(=O)CNC(C)=O)C1 (centres undefined)	64	65*	0	-1	10	0
COc1cc2c(cc1OC)C1CCc3cc4c(cc3C1N=C2)OCO4 (centres undefined)	x	32	2	x	51*	0
Cc1noc(C)c1COC(=O)c1cc(C)n(-c2ccccc2)c1C	x	80*	x	3	x	x
COc1ccccc1CNC(=O)C[C@H]1CC[C@H](NC(=O)CC2CC2)[C@@H](CO)O1	x	0	-2	x	x	0
C#CCN(C(=O)C1CCC(=O)N(CCc2cccc(F)c2)C1)C1CCCCC1 (centres undefined)	x	x	2	-1	33*	0
CC(=O)c1cccc(NC(=O)c2cc3ccccn3n2)c1	x	54*	-1	x	u	0
O=C(CSc1nc2ccccc2c(=O)[nH]1)Nc1ccc(N2CCOCC2)cc1	-2	5	58*	0	0	0
N#C/C(=C/c1ccc(N2CCCCCC2)o1)c1ccc(F)cc1	-5	-13	x	x	0	x
O=CNc1ccc2c3c(cccc13)-c1ccccc1-2	17	28	-1	x	1	55*
COc1ccc(-c2nc(N)nc(N)n2)c(O)c1	42	48*	-2	x	29	0
COCc1cc(C)nc2sc(C(=O)Nc3nccs3)c(N)c12	x	56*	2	x	6	0
C[C@H](CO)N1C[C@H](C)[C@@H](CN(C)C(=O)NC2CCCCC2)Oc2ccc(NC(=O)CCC(F)(F)F)cc2CC1=O	x	1	1	x	x	-1
COc1ccc2c3c(n(C)c2c1)[C@@H](CO)N(C(=O)CC1CC1)CC31CCN(C(=O)C2CCCC2)CC1	x	x	2	x	x	0
O=C(C[C@@H]1C[C@H]2c3cc(NC(=O)C4CCC4)ccc3O[C@H]2[C@@H](CO)O1)NCC1CC1	x	2	-2	x	x	0
Cc1occc1C(=O)N/N=C/c1ccc(N(C)C)cc1	x	-56	0	0	-1	0
COc1ccc(-c2nc3c(C)cc(Br)cn3c2Cc2cccc(F)c2)cc1OC	x	-2	0	x	-1	x
SMILES	MITF TRPM1 HTS	esBAF inh	CASP6 VEID inh	NSD2 HMT inh	Wnt act	Xi reactivation
CC(C)(C)[S@@](=O)N1Cc2cc(C(=O)N3CCc4ccccc4C3)nc(-c3cccc(-c4cccnc4)c3)c2[C@H]1CCO	x	6	1	x	x	0
COC(=O)c1ccc(COc2cc(C)ccc2C)o1	82*	70*	1	0	7	0
O=C(C=C1NCCN1)c1ccccc1	x	4	-11	0	-1	0
COc1ccc2[nH]cc(/C=C/C(=O)c3ccccc3)c2c1	u	x	2	6	39*	0
COc1cccc(C#Cc2cnc3c(c2)C(=O)N([C@H](C)CO)C[C@@H](C)[C@@H](CN(C)C(=O)C2CCOCC2)O3)c1	x	-13	-3	x	x	-1
O=C(CN1CCCC1)Nc1nc(-c2ccc3c(c2)CCN3C(=O)c2ccccc2F)cs1	9	20	x	x	x	x
O=C(CSc1nnc2ccccn12)c1ccc(Cl)cc1	38	22	1	0	36*	0
O=C1CC(c2ccc(O)cc2)Oc2cc(O)cc(O)c21 (centres undefined)	37	19	1	x	8	0
Cc1ccc(NC(=O)c2ccccn2)c(Br)c1	33	x	0	-4	37*	0
COc1cccc(-n2c(-c3ccccc3)c[nH]c2=S)c1	-7	-5	-12	5	-4	0
Cc1ccccc1C(=O)O/N=C(\N)c1ccc([N+](=O)[O-])cc1	x	57*	-1	4	25	0
CSc1nnc(NC(=O)C2CCCCC2)s1	34	45*	-4	x	12	0
O=C(NC1CCC1)[C@@H]1[C@@H](CO)[C@@H]2Cn3c(ccc(-c4ccccc4)c3=O)[C@H]1N2	x	3	2	x	x	0
C[C@H](CO)N1C[C@H](C)[C@@H](CN(C)S(=O)(=O)c2cn(C)cn2)OCCCC[C@H](C)Oc2ccc(NC(=O)Nc3ccc4c(c3)OCO4)cc2C1=O	x	44*	-1	x	x	-1
O=C(O)C/C(=C\c1cc(Cl)c2c(c1)OCO2)c1nc2ccccc2s1	-7	3	60*	8	-6	0
CCCCN(C)C1=CC2=CC(=C(C#N)C#N)CCC2CC1 (centres undefined)	-6	x	2	0	-2	u
CNC[C@@H]1Oc2c(NS(C)(=O)=O)cccc2C(=O)N(C)C[C@H]1C	x	x	x	x	x	0
O=C(COC(=O)Cc1ccc(Cl)c(Cl)c1)NCc1ccco1	5	x	7	0	0	0
C[C@@H]1CCCCO[C@H](CN(C)C(=O)c2ccncc2)[C@H](C)CN([C@H](C)CO)C(=O)c2cc(NC(=O)c3ccccc3)ccc2O1	x	9	-1	x	x	0
O=c1c2c(nc3cc(-c4ccc(Br)cc4)[nH]n13)CCCC2	109*	26	-1	2	14	0
C[C@@H]1CN([C@H](C)CO)C(=O)c2cc(NC(=O)Nc3ccccc3)ccc2O[C@@H](C)CCCCO[C@H]1CN(C)S(=O)(=O)c1cn(C)cn1	x	0	3	x	x	0
CN(C)C(=O)C[C@H]1CC[C@@H]2[C@H](COC[C@H](O)CN2CC2CCOCC2)O1	x	3	1	x	x	0
C[C@H](CO)N1C[C@H](C)[C@@H](CN(C)CC2CC2)OCc2ccccc2-c2c(n(C)c3ccccc23)C1=O	x	x	x	x	x	0
COCC(=O)Nc1c(C(=O)Nc2cccc(OC)c2)oc2ccccc12	97*	26	-1	3	u	x
CSCC[C@@H](C(=O)O)N1Cc2ccccc2C1=O	2	3	18	x	0	0

Compound activity from PubChem BioAssay.
